Measurements as given in ChEMBL document CHEMBL1125144, “5-[(Aminoalkyl)amino]imidazo[4,5,1-de]acridin-6-ones as a novel class of antineoplastic agents. Synthesis and biological activity” (J Med Chem, 1990).
Values joined by “and” are separate entries in the source; they are usually repeats but may differ in a detail not shown here. Identical values can stand only once.

Legend:
HeLa = assay: In vitro cytotoxic activity against HeLaS3 cells in tissue culture was determined; format: functional, cell-based; settings: Homo sapiens
In short: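 HeLa S3 cells grown in tissue culture. Read-out is the concentration giving 50% inhibition. Significant cytotoxicity is defined as 50% inhibition at <1 µg/mL. Values are the mean of three independent experiments.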

P388 [1] = assay: In vivo antitumor activity was determined against P 388 leukemia cells implanted (ip) in BDF1 mice at a dose of 50 mg/kg; format: functional, Mus musculus
In short: (§1)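 Groups of eight BDF1 mice received 10⁶ P388 cells ip on day 0. Control groups of 18 mice received saline. Read-out is T/C (%). T/C ≤85% is scored toxic and ≥125% significant activity. Some doses were repeated in an independent multidose assay.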

P388 [2] = assay: In vivo antitumor activity was determined against P 388 leukemia cells implanted (ip) in BDF1 mice at a dose of 25 mg/kg; format: functional, Mus musculus; in short: as §1
P388 [3] = assay: In vivo antitumor activity was determined against P 388 leukemia cells implanted (ip) in BDF1 mice at a dose of 30 mg/kg; format: functional, Mus musculus; in short: as §1
P388 [4] = assay: In vivo antitumor activity was determined against P 388 leukemia cells implanted (ip) in BDF1 mice at a dose of 100 mg/kg; format: functional, Mus musculus; in short: as §1
P388 [5] = assay: In vivo antitumor activity was determined against P 388 leukemia cells implanted (ip) in BDF1 mice at a dose of 60 mg/kg; format: functional, Mus musculus; in short: as §1
P388 [6] = assay: In vivo antitumor activity was determined against P 388 leukemia cells implanted (ip) in BDF1 mice at a dose of 175 mg/kg; format: functional, Mus musculus; in short: as §1
P388 [7] = assay: In vivo antitumor activity was determined against P 388 leukemia cells implanted (ip) in BDF1 mice at a dose of 90 mg/kg; format: functional, Mus musculus; in short: as §1
P388 [8] = assay: In vivo antitumor activity was determined against P 388 leukemia cells implanted (ip) in BDF1 mice at a dose of 75; format: functional, Mus musculus; in short: as §1
P388 [9] = assay: In vivo antitumor activity was determined against P 388 leukemia cells implanted (ip) in BDF1 mice a dose of 75 mg/kg; format: functional, Mus musculus; in short: as §1
P388 [10] = assay: In vivo antitumor activity was determined against P 388 leukemia cells implanted (ip) in BDF1 mice at a dose of 75 mg/kg; format: functional, Mus musculus; in short: as §1
P388 [11] = assay: In vivo antitumor activity was determined against P 388 leukemia cells implanted (ip) in BDF1 mice at a dose of 150 mg/kg; format: functional, Mus musculus; in short: as §1

Row | SMILES | IC50 (HeLa) [µg/mL] | further results
1 | CN(C)CCCCCNc1ccc(N)c2nc3ccccc3c(O)c12.Cl.Cl | 1.05 | 
2 | CN(C)CCNc1ccc([N+](=O)[O-])c2nc3ccccc3c(O)c12.Cl | 0.15 | T/C (P388 [1]): 185%; T/C (P388 [2]; 25 mg/kg): 160% and 166%
3 | CN(C)CCCNc1ccc2nc(-c3ccccc3)n3c4ccccc4c(=O)c1c23.Cl.Cl | 0.28 | T/C (P388 [3]): 110%
4 | CN(C)CCCNc1ccc2ncn3c4ccccc4c(=O)c1c23.Cl.Cl | 0.15 | T/C (P388 [4]; 100 mg/kg): 133% and 120%
5 | CN(C)CCCCCNc1ccc([N+](=O)[O-])c2nc3ccccc3c(O)c12.Cl | 0.13 | T/C (P388 [5]): 144%
6 | Cc1nc2ccc(NCCN(C)C)c3c(=O)c4ccccc4n1c23.Cl.Cl | 0.05 | T/C (P388 [1]; 50 mg/kg): 190% and 230%
7 | CCCc1nc2ccc(NCCN(C)C)c3c(=O)c4ccccc4n1c23.Cl.Cl | 0.2 | T/C (P388 [6]): 211% and 233%
8 | CCc1nc2ccc(NCCCN(C)C)c3c(=O)c4ccccc4n1c23.Cl.Cl | 0.25 | T/C (P388 [7]): 130%
9 | CN(C)CCCNc1ccc([N+](=O)[O-])c2nc3ccccc3c(O)c12.Cl | 0.04 | T/C (P388 [4]): 189%; T/C (P388 [8]): 190%
10 | CCc1nc2ccc(NCCN(C)C)c3c(=O)c4ccccc4n1c23.Cl.Cl | 0.11 | T/C (P388 [4]): 200%
11 | CC(=O)Nc1ccc(NCCN(C)C)c2c(O)c3ccccc3nc12.Cl.Cl | > 5 | T/C (P388 [9]): 137%
12 | CN(C)CCNc1ccc2nc(-c3ccccc3)n3c4ccccc4c(=O)c1c23.Cl.Cl | 0.43 | T/C (P388 [1]): 150%
13 | CCCCCCCCc1nc2ccc(NCCN(C)C)c3c(=O)c4ccccc4n1c23.Cl.Cl | 0.2 | T/C (P388 [10]): <85%
14 | CC(=O)Nc1ccc(NCCCN(C)C)c2c(O)c3ccccc3nc12.Cl.Cl | > 5 | 
15 | CN(C)CCNc1ccc2ncn3c4ccccc4c(=O)c1c23.Cl.Cl | 0.06 | T/C (P388 [2]; 25 mg/kg): 180% and 188%
16 | Cc1nc2ccc(NCCCN(C)C)c3c(=O)c4ccccc4n1c23.Cl.Cl | 0.11 | T/C (P388 [11]): 122%
17 | CN(C)CCNc1ccc(N)c2nc3ccccc3c(O)c12.Cl.Cl | 2.93 | T/C (P388 [4]): <85%
18 | CN(C)CCCNc1ccc(N)c2nc3ccccc3c(O)c12.Cl.Cl | 0.25 | T/C (P388 [2]): <85%
19 | CN(C)CCCCCNc1ccc2ncn3c4ccccc4c(=O)c1c23.Cl.Cl | 0.5 | T/C (P388 [4]): 110%
20 | CC(C)c1nc2ccc(NCCN(C)C)c3c(=O)c4ccccc4n1c23.Cl.Cl | 0.37 | T/C (P388 [11]): 166%
